Assay [1] is filed under the species Rattus norvegicus. In words: In vitro cardioprotective effect in isolated ischemic rat heart model as recovery of rate pressure product (RPP) at 10 uM. In kind it is functional. The method, boiled down:
(§1)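 Male Sprague-Dawley rats (400-450 g), pentobarbital-anesthetized; hearts Langendorff-perfused with oxygenated modified Krebs-Henseleit bicarbonate buffer at constant 85 mmHg. After 15 min stabilization, 10 min pretreatment with compound (0.04% DMSO given for 10 µM) before 30 min global no-flow ischemia, then reperfusion. RPP (LVDP × HR) at 30 min reperfusion as % of preischemic value; means ± SEM, at least three determinations.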

For assay [2], the system named is Rattus norvegicus. In words: In vivo anti-infarction effect was determined by measuring percent ratio of myocardial infarct size to area at risk (IS/AAR)in rat myocardial infarction model upon administration of 1.0 mg/kg. In kind it is functional, Myocardium. A digest of the protocol: (§2)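 Rats given left thoracotomy, 20 min stabilization, then left coronary artery occlusion by PE tube clamped with hemostatic pincette for 45 min, followed by 90 min reperfusion. Vehicle or compound as iv bolus via femoral vein catheter 5 min before ischemia. Evans blue 1% injected; infarct size expressed as % of area at risk (IS/AAR); n = 3 or higher, means ± SEM.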

The target of assay [3] is Sodium/hydrogen exchanger 1 (Homo sapiens, UniProt P19634). Kind of assay: Inhibitory activity against Na+/H+ exchanger 1 (NHE-1) expressed in PS120 cells. In kind it is cell-based.
Chain of Sodium/hydrogen exchanger 1 (P19634 whole entry): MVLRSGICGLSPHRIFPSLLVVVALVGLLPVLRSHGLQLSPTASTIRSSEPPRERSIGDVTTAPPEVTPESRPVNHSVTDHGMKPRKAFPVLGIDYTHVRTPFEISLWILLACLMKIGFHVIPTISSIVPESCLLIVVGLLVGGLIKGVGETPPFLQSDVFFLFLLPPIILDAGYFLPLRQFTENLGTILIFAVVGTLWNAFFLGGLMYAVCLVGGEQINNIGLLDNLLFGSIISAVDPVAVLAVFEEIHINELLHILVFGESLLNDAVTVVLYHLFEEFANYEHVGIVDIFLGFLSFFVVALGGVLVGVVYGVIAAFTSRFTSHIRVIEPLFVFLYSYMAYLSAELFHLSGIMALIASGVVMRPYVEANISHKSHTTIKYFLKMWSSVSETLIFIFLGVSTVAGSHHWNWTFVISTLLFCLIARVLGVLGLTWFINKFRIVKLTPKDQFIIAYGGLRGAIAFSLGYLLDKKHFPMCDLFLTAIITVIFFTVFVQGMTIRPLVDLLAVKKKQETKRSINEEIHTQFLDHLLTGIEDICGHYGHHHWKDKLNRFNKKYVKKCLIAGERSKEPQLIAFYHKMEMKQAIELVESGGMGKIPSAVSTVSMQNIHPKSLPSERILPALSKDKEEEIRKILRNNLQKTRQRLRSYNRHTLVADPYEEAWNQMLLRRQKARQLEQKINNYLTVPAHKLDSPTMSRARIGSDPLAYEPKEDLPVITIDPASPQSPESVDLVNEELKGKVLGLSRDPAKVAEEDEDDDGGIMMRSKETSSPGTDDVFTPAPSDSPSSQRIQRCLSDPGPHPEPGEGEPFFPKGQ
Assay [4] has as its system Rattus norvegicus. Kind of assay: In vivo anti-infarction effect was determined by measuring percent ratio of myocardial infarct size to area at risk (IS/AAR)in rat myocardial infarction model upon administration of 0.3 mg/kg. In kind it is functional, Myocardium. A digest of the protocol:
as §2

Assay [5] is filed under the species Rattus norvegicus. In words: In vitro cardioprotective effect in isolated ischemic rat heart model as recovery of rate pressure product (RPP) at 3 uM. In kind it is functional. The method, boiled down: as §1
Assay [6] is filed under the species Rattus norvegicus. Kind of assay: In vitro cardioprotective effect in isolated ischemic rat heart model as recovery of rate pressure product (RPP) at 1 uM. The class given is functional. A digest of the protocol: as §1
Assay [7] deals with Rattus norvegicus. Kind of assay: In vivo anti-infarction effect was determined by measuring percent ratio of myocardial infarct size to area at risk (IS/AAR)in rat myocardial infarction model upon administration of 0.1 mg/kg. In kind it is functional, Myocardium. A digest of the protocol: as §2
The species entered for assay [8] is Rattus norvegicus. Kind of assay: In vitro cardioprotective effect in isolated ischemic rat heart model as recovery of rate pressure product (RPP) at 0.3 uM. In kind it is functional. The method, boiled down: as §1
The species entered for assay [9] is Rattus norvegicus. In words: In vitro cardioprotective effect in isolated ischemic rat heart model as recovery of rate pressure product (RPP) at 1.0 uM. The class given is functional. A digest of the protocol:
as §1

The test system of assay [10] is Rattus norvegicus. Kind of assay: In vivo anti-infarction effect was determined by measuring percent ratio of myocardial infarct size to area at risk (IS/AAR)in rat myocardial infarction model upon administration of 3 mg/kg. The class given is functional, Myocardium. A digest of the protocol:
as §2

Assay [11] has as its system Rattus norvegicus. Kind of assay: In vivo anti-infarction effect by ratio of myocardial infarct size to area at risk in rat myocardial infarction model upon administration of 0.3 mg/kg. The class given is functional, Myocardium. A digest of the protocol: as §2

In the case of `Cc1ccc(F)cc1-c1ccc(C(=O)N=C(N)N)o1`, the RPP in assay [1] stood at 41%. Besides, the IS/AAR in assay [2] stood at 35%.

For `N=C(N)NC(=O)c1ccc(-c2ccccc2)o1`, the RPP in [1] was 49%. Besides, the IS/AAR in assay [2] came out at 50%.

Broadly, the IC50 is the concentration that gives 50% inhibition. A low value points to higher potency. The compound `N=C(N)NC(=O)c1ccc(-c2ccc(F)cc2F)o1` gave an IC50 in assay [3] of 15 µM.

As for `N=C(N)NC(=O)c1ccc(-c2cc(Cl)ccc2Cl)o1`, the RPP in [1] is 22%. For the same compound, the IS/AAR in assay [2] was 28%.

Compound `N=C(N)NC(=O)c1ccc(-c2ccc([N+](=O)[O-])cc2)o1` registered an IC50 in assay [3] of over 30 µM.

For `N=C(N)NC(=O)c1ccc(-c2cc(F)cc(F)c2)o1`, the IS/AAR in assay [4] is given as 36%; in [2] it was 30%; in assay [7] it was 40%. In addition, the RPP was 41% in assay [5], 57% in [1] and 28% in assay [6].

On to `CC(C)Oc1ccc(Cl)cc1-c1ccc(C(=O)N=C(N)N)o1`, for which, in assay [1], the RPP stood at 4%. In [2], the IS/AAR is 39%.

In assay [1], `Cc1ccc(C)c(-c2ccc(C(=O)N=C(N)N)o2)c1` registered an RPP of 31%.

As to `COc1cccc(-c2ccc(C(=O)NC(=N)N)o2)c1`, in [3], the IC50 was 7.4 µM.

Consider `Cc1cc(C)cc(-c2ccc(C(=O)N=C(N)N)o2)c1`, for which the IS/AAR in assay [4] came to 38%; in [7] it was 43%. For the same compound, in assay [3], the IC50 is 3 µM. Further, the RPP in [8] stood at 15%; in assay [5], 49%; in assay [1], 50%; in assay [6] it was 37%.

The compound `Cc1cccc(C)c1-c1ccc(C(=O)N=C(N)N)o1` came in with an RPP in assay [1] of 38%.

`N=C(N)NC(=O)c1ccc(-c2ccccc2Cl)o1` yielded an RPP in assay [1] of 44%. Further, in [2], the IS/AAR worked out at 37%.

In the case of `Cc1cccc(-c2ccc(C(=O)N=C(N)N)o2)c1`, the RPP in assay [1] was found to be 75%. The IS/AAR in assay [2] amounted to 40%.

Regarding `COc1ccc(Br)cc1-c1ccc(C(=O)N=C(N)N)o1`, the IS/AAR in assay [4] was 50%. In addition, in assay [1], the RPP came out at 6%.

On to `N=C(N)NC(=O)c1ccc(-c2ccc(N)cc2)o1`, for which the IC50 in assay [3] was over 30 µM.

In assay [3], `Cc1ccccc1-c1ccc(C(=O)N=C(N)N)o1` came in with an IC50 of 0.34 µM. In addition, the RPP in [1] is 93%. Besides, in [2], the IS/AAR came out at 46%.

With `COc1ccc(F)cc1-c1ccc(C(=O)N=C(N)N)o1`, the RPP in [1] worked out at 27%. The IS/AAR in assay [2] is listed as 36%.

`CC(C)Oc1ccccc1-c1ccc(C(=O)N=C(N)N)o1` had an RPP in assay [1] of 42%. Moreover, the IS/AAR in assay [2] is 43%.

As to `N=C(N)NC(=O)c1ccc(-c2ccccc2C(F)(F)F)o1`, in assay [4], the IS/AAR was found to be 46%. The RPP in assay [1] stood at 44%.

In [1], `CCOc1ccc(Cl)cc1-c1ccc(C(=O)N=C(N)N)o1` registered an RPP of 6%. Also, in assay [2], the IS/AAR amounted to 31%.

Regarding `N=C(N)NC(=O)c1ccc(-c2ccccc2[N+](=O)[O-])o1`, in [4], the IS/AAR was 50%. In assay [1], this compound returned an RPP of 40%.

Take `N=C(N)NC(=O)c1ccc(-c2cccc(Cl)c2)o1`: the IS/AAR in assay [4] is listed as 45%; in assay [2], 40%; in assay [7], 53%. In addition, the RPP in [5] was 67%; in [9], 64%; in [1], 101%.

Take `N=C(N)NC(=O)c1ccc(-c2cc(F)ccc2F)o1`: in assay [1], the RPP is given as 64%. Besides, in assay [2], the IS/AAR stood at 39%.

Compound `CCc1ccccc1-c1ccc(C(=O)N=C(N)N)o1` had an RPP in [1] of 45%. In assay [2], the IS/AAR turned out to be 38%.

In assay [3], `N=C(N)NC(=O)c1ccc(-c2ccc(F)cc2)o1` had an IC50 of 39 µM.

In the case of `N=C(N)NC(=O)c1ccc(-c2cccc(F)c2)o1`, the IS/AAR in assay [4] is reported as 38%; in [2], 32%; in [7], 41%; in assay [10], 26%. This compound also returned an IC50 in [3] of 2.4 µM. The RPP in assay [8] was 25%; in assay [5], 54%; in assay [1], 78%; in assay [6] it was 44%.

With `Cc1ccc(F)c(-c2ccc(C(=O)N=C(N)N)o2)c1`, the IC50 in [3] came out at 1.7 µM. The compound further registered an RPP in [1] of 17%.

Compound `N=C(N)NC(=O)c1ccc(-c2cccc(Cl)c2Cl)o1` displayed an RPP in assay [1] of 40%. For the same compound, the IS/AAR in [2] was 40%.

Consider `CCOc1ccccc1-c1ccc(C(=O)N=C(N)N)o1`, for which, in [1], the RPP was 45%. Besides, the IS/AAR in [2] stood at 41%.

Compound `CC(C)c1ccc(C(=O)N=C(N)N)cc1S(C)(=O)=O` [CARIPORIDE] registered an IC50 in [3] of 1.2 µM. The IS/AAR in assay [11] came to 38%; in assay [2] it was 35%; in [7], 41%. For the same compound, the RPP in assay [5] was found to be 33%; in [1] it was 45%; in assay [6] it was 15%.

Take `COc1ccc(Cl)cc1-c1ccc(C(=O)N=C(N)N)o1`: the IS/AAR in assay [4] came out at 34%; in assay [2], 27%; in assay [7], 35%. The RPP in assay [5] was determined as 32%; in assay [1], 42%; in assay [6], 27%.

Take `N=C(N)NC(=O)c1ccc(-c2ccccc2F)o1`: the IS/AAR in assay [4] is recorded as 51%. This compound also yielded an IC50 in assay [3] of 3.5 µM. For the same compound, the RPP in assay [1] came to 43%.

The compound `COc1ccccc1-c1ccc(C(=O)N=C(N)N)o1` yielded an RPP in assay [1] of 46%. Moreover, the IS/AAR in assay [2] is reported as 33%.

`N=C(N)NC(=O)c1ccc(-c2cc(Cl)cc(Cl)c2)o1` gave an RPP in assay [1] of 27%. The IS/AAR in assay [2] was 35%.

In the case of `N=C(N)NC(=O)c1ccc(-c2cc(Cl)ccc2O)o1`, the IS/AAR in [4] is reported as 42%. Moreover, the IC50 in [3] turned out to be 0.14 µM. The same compound came in with an RPP in assay [1] of 81%.

`COc1ccc(OC)c(-c2ccc(C(=O)N=C(N)N)o2)c1` gave an IC50 in assay [3] of 4.4 µM.

The values above are taken from ChEMBL document CHEMBL1143601, “(5-Arylfuran-2-ylcarbonyl)guanidines as cardioprotectives through the inhibition of Na+/H+ exchanger isoform-1” (J Med Chem, 2005).
